The text below walks through data of ChEMBL document CHEMBL4196108, “5-Aroylindoles Act as Selective Histone Deacetylase 6 Inhibitors Ameliorating Alzheimer's Disease Phenotypes” (J Med Chem, 2018).

Each structure is given as a SMILES string. Activity calls are given as the source filed them. No cut-off for these calls is given here.

For test [1], the target named is T1, Protein deacetylase HDAC6 (Homo sapiens) (UniProt Q9UBN7).
T1 sequence (whole entry): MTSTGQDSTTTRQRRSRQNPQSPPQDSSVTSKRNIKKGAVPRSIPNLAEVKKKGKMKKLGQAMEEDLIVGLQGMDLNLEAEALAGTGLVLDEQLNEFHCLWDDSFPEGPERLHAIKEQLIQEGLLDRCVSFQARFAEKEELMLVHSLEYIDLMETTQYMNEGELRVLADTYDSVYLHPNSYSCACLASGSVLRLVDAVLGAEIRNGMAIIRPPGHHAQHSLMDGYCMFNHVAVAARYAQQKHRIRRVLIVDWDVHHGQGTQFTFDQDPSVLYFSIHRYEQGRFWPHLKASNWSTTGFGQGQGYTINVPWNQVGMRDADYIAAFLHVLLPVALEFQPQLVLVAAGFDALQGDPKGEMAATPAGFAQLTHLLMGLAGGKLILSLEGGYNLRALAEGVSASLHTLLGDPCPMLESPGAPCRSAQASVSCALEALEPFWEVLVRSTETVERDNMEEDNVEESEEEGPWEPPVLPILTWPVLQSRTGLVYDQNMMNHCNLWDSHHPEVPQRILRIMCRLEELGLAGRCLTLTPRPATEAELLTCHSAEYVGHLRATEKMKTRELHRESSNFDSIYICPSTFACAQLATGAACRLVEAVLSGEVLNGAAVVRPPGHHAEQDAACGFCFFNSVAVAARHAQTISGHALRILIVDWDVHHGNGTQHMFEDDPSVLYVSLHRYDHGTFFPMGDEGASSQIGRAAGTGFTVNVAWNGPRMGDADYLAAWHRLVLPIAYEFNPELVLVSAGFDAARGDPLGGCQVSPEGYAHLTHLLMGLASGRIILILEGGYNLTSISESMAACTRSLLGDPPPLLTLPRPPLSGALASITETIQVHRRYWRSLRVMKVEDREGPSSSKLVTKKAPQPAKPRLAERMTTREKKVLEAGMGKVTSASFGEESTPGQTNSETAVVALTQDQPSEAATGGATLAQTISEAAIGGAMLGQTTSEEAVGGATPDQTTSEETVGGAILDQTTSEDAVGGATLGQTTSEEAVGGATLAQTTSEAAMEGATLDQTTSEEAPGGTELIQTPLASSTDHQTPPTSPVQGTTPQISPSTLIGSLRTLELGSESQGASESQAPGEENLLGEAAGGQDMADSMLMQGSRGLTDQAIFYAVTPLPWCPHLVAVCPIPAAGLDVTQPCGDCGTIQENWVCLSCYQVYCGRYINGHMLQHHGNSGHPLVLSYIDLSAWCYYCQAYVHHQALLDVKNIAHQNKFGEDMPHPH
Briefly: Inhibition of HDAC6 in human SH-SY5Y cells assessed as increase in acetylation of alpha-tubulin at 0.1 to 1 uM after 24 hrs by Western blot analysis. In kind it is cell-based. The essentials: (§1)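 SH-SY5Y cells in MEM with 10% FBS at 37 °C, 5% CO2, treated 24 h at 0.1–1 µM. Lysates in HEPES/Triton buffer; 20 µg protein run on SDS-PAGE and immunoblotted for acetyl-α-tubulin, α-tubulin, acetyl-histone H3 and histone H3 with ECL detection.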
In general terms: In western blotting, separated proteins are transferred to a membrane and probed.

The test system of a further test is SH-SY5Y. Briefly: Inhibition of class 1 HDAC in human SH-SY5Y cells assessed as increase in acetylation of histone H3 at 0.1 to 1 uM after 24 hrs by Western blot analysis. The test is classed as cell-based. In a few lines: as §1
Test [2] concerns the target T2, Polyamine deacetylase HDAC10 (Homo sapiens, UniProt Q969S8).
T2 sequence (Q969S8 whole entry): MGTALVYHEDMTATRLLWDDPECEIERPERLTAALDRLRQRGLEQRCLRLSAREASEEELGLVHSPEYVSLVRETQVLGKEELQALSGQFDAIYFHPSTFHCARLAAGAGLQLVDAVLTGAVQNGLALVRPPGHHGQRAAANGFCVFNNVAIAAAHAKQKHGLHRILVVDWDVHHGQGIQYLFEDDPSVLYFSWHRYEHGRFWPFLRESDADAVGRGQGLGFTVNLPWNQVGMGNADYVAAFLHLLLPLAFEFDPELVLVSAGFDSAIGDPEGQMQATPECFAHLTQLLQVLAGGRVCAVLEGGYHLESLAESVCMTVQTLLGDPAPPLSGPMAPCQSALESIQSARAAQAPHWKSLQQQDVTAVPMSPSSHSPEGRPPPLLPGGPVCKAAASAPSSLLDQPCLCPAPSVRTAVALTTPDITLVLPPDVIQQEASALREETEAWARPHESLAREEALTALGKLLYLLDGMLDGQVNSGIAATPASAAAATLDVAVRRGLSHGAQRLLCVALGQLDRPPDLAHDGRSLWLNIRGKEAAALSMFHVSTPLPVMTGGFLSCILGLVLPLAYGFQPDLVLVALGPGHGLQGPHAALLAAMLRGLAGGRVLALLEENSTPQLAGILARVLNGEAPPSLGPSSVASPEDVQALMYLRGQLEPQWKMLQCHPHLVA
As to the kind of experiment: Inhibition of human HDAC10 using RHKKAc peptide as substrate.

For a further test, the target named is Histone deacetylase 1 (Homo sapiens, UniProt Q13547). Briefly: Inhibition of human HDAC1 using RHKKAc peptide as substrate.
The target of the next test is Histone deacetylase 2 (Homo sapiens, UniProt Q92769). Briefly: Inhibition of human HDAC2 using RHKKAc peptide as substrate.
The target of a further test is Histone deacetylase 3 (Homo sapiens, UniProt O15379).
The target in the next test is T3, Histone deacetylase 8 (Homo sapiens, UniProt Q9BY41).
T3 sequence (Q9BY41 whole entry): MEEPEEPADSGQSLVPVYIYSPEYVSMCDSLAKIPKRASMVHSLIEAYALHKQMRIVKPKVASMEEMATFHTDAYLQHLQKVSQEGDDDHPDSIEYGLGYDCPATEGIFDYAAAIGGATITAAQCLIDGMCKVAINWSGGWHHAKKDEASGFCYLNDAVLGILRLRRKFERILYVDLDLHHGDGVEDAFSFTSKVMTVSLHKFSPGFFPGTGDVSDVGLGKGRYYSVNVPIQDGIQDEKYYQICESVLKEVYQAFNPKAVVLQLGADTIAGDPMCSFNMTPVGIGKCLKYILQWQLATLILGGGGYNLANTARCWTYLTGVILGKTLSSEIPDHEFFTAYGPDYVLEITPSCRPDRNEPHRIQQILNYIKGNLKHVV
Briefly: Inhibition of human HDAC8 using RHKAcKAc peptide as substrate.

Test [3] addresses T4, Protein deacetylase HDAC6 (Homo sapiens, UniProt Q9UBN7).
T4 sequence (Q9UBN7 whole entry): T1 sequence (whole entry)
As to the kind of experiment: Inhibition of human HDAC6 using RHKKAc peptide as substrate.

Test [4] is filed under the species Homo sapiens. As to the kind of experiment: Selectivity index, ratio of IC50 for human HDAC1 to IC50 for human HDAC6.
For test [5], the species on record is Homo sapiens. As to the kind of experiment: Selectivity index, ratio of IC50 for human HDAC2 to IC50 for human HDAC6.
Test [6] is filed under the species Homo sapiens. Briefly: Selectivity index, ratio of IC50 for human HDAC3 to IC50 for human HDAC6.
For test [7], the species on record is Homo sapiens. As to the kind of experiment: Selectivity index, ratio of IC50 for human HDAC8 to IC50 for human HDAC6.
The species entered for test [8] is Homo sapiens. Briefly: Selectivity index, ratio of IC50 for human HDAC10 to IC50 for human HDAC6.

Sequence of Histone deacetylase 3 (O15379 whole entry): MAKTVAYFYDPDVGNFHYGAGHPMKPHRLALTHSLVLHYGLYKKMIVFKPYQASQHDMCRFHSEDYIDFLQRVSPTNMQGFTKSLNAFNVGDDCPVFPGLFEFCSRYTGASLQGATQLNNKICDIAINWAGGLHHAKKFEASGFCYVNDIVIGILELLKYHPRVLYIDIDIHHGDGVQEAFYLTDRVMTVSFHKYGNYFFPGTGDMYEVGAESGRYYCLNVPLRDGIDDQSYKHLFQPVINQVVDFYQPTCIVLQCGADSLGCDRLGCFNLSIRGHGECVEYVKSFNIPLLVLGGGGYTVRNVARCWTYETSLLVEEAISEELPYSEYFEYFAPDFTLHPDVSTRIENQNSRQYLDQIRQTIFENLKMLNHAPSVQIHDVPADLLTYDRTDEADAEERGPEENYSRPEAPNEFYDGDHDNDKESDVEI
Sequence of Histone deacetylase 2 (Q92769 whole entry): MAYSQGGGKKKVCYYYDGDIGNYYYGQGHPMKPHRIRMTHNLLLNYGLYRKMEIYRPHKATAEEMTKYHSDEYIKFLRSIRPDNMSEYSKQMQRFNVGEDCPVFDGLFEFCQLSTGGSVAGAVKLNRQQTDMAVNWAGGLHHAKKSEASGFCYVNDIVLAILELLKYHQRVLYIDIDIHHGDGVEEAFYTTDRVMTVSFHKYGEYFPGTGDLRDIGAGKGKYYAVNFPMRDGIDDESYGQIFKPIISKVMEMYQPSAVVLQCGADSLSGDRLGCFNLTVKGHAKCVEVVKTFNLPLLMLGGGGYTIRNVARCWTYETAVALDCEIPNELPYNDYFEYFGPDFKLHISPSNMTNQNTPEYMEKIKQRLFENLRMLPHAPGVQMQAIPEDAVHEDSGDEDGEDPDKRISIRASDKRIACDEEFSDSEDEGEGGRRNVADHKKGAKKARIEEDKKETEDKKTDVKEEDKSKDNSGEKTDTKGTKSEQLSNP
Sequence of Histone deacetylase 1 (Q13547 whole entry): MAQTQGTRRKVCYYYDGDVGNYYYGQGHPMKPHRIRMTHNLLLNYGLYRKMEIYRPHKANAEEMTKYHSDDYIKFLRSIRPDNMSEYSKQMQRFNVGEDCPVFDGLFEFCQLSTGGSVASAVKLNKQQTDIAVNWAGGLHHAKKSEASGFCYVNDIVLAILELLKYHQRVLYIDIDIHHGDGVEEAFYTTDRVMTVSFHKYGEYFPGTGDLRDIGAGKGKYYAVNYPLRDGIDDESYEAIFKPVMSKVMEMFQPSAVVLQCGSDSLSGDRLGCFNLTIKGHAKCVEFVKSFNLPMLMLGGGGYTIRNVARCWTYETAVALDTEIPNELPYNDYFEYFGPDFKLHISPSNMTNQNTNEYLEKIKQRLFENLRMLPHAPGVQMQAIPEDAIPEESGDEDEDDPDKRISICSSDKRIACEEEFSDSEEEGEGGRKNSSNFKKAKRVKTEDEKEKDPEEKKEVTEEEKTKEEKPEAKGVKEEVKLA

On to `O=C(CCCCCCNC(=O)c1cnc(N(c2ccccc2)c2ccccc2)nc1)NO`, for which the inhibition result (in test [1]; with SH-SY5Y) was “Active” in each case.

Take `COc1ccc(C(=O)c2ccc3c(ccn3S(=O)(=O)c3cccc(/C=C/C(=O)NO)c3)c2)cc1`: the IC50 in test [2] turned out to be 5.89 µM; at Histone deacetylase 1, 1.46 µM; against Histone deacetylase 2, 0.424 µM; at Histone deacetylase 3, 0.232 µM; at Histone deacetylase 8, 0.812 µM; in test [3], 0.751 µM. The Ratio IC50 in the test listed under Homo sapiens [4] is 1.7; in the test filed under Homo sapiens [5], 0.6; in the test listed under Homo sapiens [6], 0.3; in the test filed under Homo sapiens [7] it was 1.1; in the test listed under Homo sapiens [8], 7.8.

Turning to `COc1cccc(C(=O)c2ccc3c(ccn3Cc3ccc(C(=O)NO)cc3)c2)c1`, the IC50 in test [2] worked out at 47.9 µM; on Histone deacetylase 1 it was 3.79 µM; against Histone deacetylase 2 it was 5.14 µM; on Histone deacetylase 3, 5.09 µM; at Histone deacetylase 8, 1.12 µM; in [3] it was 0.0164 µM. For the same compound, the Ratio IC50 came to 231 in the test filed under Homo sapiens [4]; 313 in the test listed under Homo sapiens [5]; 310 in the test listed under Homo sapiens [6]; 68.3 in the test filed under Homo sapiens [7]; 2920 in the test filed under Homo sapiens [8].

In general, IC50 refers to the concentration that gives 50% inhibition. Lower therefore signals inhibition by little substance.
